Calls of active or inactive are those of the source. No cut-off for these calls is given here.

Holding throughout (assay type): cell-based
For assay [1], the target named is Mu-type opioid receptor (Homo sapiens) (UniProt P35372). The assay is described as follows: Induction of receptor internalization in YFP-tagged mu opioid receptor expressed in CHO cells. The method, boiled down: (§1)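 CHO cells stably expressing YFP-tagged MOP or YFP-tagged CCK2 receptor on coverslips, washed in PBS with 0.08 mM CaCl2 and 0.1 mM MgCl2. Incubated with 100 nM ligand at 4 °C for 90 min, washed with ice-cold PBS, then warmed in 37 °C PBS for various times. Fixed with 2% paraformaldehyde; YFP localization imaged by epifluorescence.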

Assay [2] shares this target. Kind of assay: Induction of receptor internalization in YC-tagged mu opioid receptor expressed in CHO cells after 90 mins. The method, boiled down:
(§2)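 CHO cells stably coexpressing YN-tagged CCK2 and YC-tagged MOP receptors on coverslips, washed with PBS containing 0.08 mM CaCl2 and 0.1 mM MgCl2. Incubated with 100 nM ligand at 4 °C for 90 min, washed with ice-cold PBS, then moved to prewarmed 37 °C PBS for various times. Fixed in 2% paraformaldehyde; reconstituted YFP fluorescence imaged by epifluorescence microscopy.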

In assay [3] the target is T1, Gastrin/cholecystokinin type B receptor (Homo sapiens) (UniProt P32239).
T1 sequence (whole entry): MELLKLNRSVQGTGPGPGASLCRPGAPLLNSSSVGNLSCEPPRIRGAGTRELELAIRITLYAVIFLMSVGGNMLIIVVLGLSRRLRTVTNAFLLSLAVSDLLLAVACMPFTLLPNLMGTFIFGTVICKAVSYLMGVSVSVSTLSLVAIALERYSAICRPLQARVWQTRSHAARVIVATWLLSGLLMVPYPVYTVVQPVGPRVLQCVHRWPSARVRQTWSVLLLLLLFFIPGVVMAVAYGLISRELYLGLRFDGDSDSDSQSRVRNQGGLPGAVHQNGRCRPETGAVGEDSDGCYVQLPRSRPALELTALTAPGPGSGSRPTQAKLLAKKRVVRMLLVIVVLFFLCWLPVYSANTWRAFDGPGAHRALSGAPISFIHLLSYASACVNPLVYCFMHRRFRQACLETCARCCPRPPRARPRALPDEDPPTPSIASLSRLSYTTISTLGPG
The assay is described as follows: Induction of receptor internalization in YN-tagged CCK2 receptor expressed in CHO cells at 4 degC. The essentials: as §2

In assay [4] the target is Mu-type opioid receptor (Homo sapiens) (UniProt P35372). The assay is described as follows: Induction of receptor internalization in YC-tagged mu opioid receptor expressed in CHO cells at 4 degC. As to conditions: TDE = time-dependent effect. The method, boiled down:
as §2

Assay [5] has as its target T1, Gastrin/cholecystokinin type B receptor (Homo sapiens). The assay is described as follows: Induction of receptor internalization in YN-tagged CCK2 receptor expressed in CHO cells after 90 mins. The method, boiled down:
as §2

For assay [6] the target is unchanged. The assay is described as follows: Induction of receptor internalization in YFP-tagged CCK2 receptor expressed in CHO cells. The essentials:
as §1

Chain of Mu-type opioid receptor (Homo sapiens) (P35372 whole entry): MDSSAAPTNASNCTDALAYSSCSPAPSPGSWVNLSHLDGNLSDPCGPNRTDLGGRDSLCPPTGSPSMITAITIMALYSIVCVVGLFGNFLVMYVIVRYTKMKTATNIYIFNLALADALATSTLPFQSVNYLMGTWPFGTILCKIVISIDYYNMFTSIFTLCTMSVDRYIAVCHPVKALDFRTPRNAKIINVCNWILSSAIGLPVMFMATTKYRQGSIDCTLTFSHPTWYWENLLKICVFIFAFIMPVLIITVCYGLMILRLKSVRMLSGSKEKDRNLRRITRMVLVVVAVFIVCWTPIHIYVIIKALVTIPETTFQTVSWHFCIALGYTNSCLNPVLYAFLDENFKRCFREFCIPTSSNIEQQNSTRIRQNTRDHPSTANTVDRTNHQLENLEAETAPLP

`C[C@@H](NC(=O)[C@@H](N)Cc1ccc(O)cc1)C(=O)NCC(=O)N(C)[C@@H](Cc1ccccc1)C(=O)NCCO`: the Activity result in assay [1] (TDE = time-dependent effect) was “tde”.
With `CNC(=O)COCC(=O)NCCCCNC(=O)COCC(=O)N[C@H]1CC[C@@]2(O)C3Cc4ccc(O)c5c4[C@@]2(CCN3C)[C@H]1O5`, in assay [1], the outcome was Active. Besides, the outcome in assay [2] was inactive.
With `CN1C(=O)[C@H](NC(=O)Nc2cccc(OCCNC(=O)COCC(=O)NCCNC(=O)COCC(=O)N[C@H]3CC[C@@]4(O)C5Cc6ccc(O)c7c6[C@@]4(CCN5)[C@H]3O7)c2)N=C(c2ccccc2)c2ccccc21`, the result in assay [3], in assay [5] and in assay [2] was Active. Further, the Activity result in assay [4] was “tde”.
For the molecule `Cc1cccc(NC(=O)N[C@@H]2N=C(c3ccccc3)c3ccccc3N(C)C2=O)c1`, the outcome in assay [6] was inactive.
As to `CNC(=O)COCC(=O)NCCCCCCNC(=O)COCC(=O)NCCOc1cccc(NC(=O)N[C@@H]2N=C(c3ccccc3)c3ccccc3N(C)C2=O)c1`, in assay [6], the result was Active. For the same molecule, the result in assay [2] was inactive.
In the case of `CN1C(=O)[C@H](NC(=O)Nc2cccc(OCCNC(=O)COCC(=O)N[C@H]3CC[C@@]4(O)C5Cc6ccc(O)c7c6[C@@]4(CCN5)[C@H]3O7)c2)N=C(c2ccccc2)c2ccccc21`, the outcome in assay [2] was inactive.
As for `CN1C(=O)[C@H](NC(=O)Nc2cccc(OCCNC(=O)COCC(=O)NCCCCCCNC(=O)COCC(=O)N[C@H]3CC[C@@]4(O)C5Cc6ccc(O)c7c6[C@@]4(CCN5)[C@H]3O7)c2)N=C(c2ccccc2)c2ccccc21`, the outcome in assay [3], in assay [5] and in assay [2] was Active. Also, the Activity result in assay [4] was “tde”.
As for `CN1C(=O)[C@H](NC(=O)Nc2cccc(OCCNC(=O)COCC(=O)NNC(=O)COCC(=O)N[C@H]3CC[C@@]4(O)C5Cc6ccc(O)c7c6[C@@]4(CCN5)[C@H]3O7)c2)N=C(c2ccccc2)c2ccccc21`, the result in assay [3], in assay [5] and in assay [2] was Active. Also, the Activity result in assay [4] was “tde”.

These data come from ChEMBL document CHEMBL1156983, “Modulation of cell surface expression of nonactivated cholecystokinin receptors using bivalent ligand-induced internalization” (J Med Chem, 2010).
